Only some compounds are listed: those with a hit (about 3.7% of all), similar ones and a draw of the others.
KCNQ1 inh – inhibitors of human KCNQ1 potassium channel. P51787. CHO-K1 KCNQ1, FluxOR thallium flux fluorescence; stronger effect = higher value. B-score at 10 µM. hit rate 1.3% among 310,000;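 active means compounds whose thallium flux B-score, printed positive for inhibition, exceeds three library SD while starting fluorescence stays within three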;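 further: channel opened by potassium depolarization with thallium stimulus after 20 min compound exposure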
KCNK3 inh – human KCNK3 channel inhibition, primary screen | O14649 | CHO-KCNK3 thallium flux, FluxOR fluorescence; stronger effect = lower value | B-score at 10 µM | hit rate 0.84% among 340,000 | AID 602410;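 active means B-score under library mean minus 4 SD, starting fluorescence ratio at most library mean plus 5 SD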;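 further: more negative B-score means stronger inhibition of thallium flux through KCNK3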
hERG protect – shields human hERG channel from block by proarrhythmic agents. Q12809. CHO-hERG, FluxOR thallium flux, dofetilide IC70 present. activation (rescue from dofetilide block), less the hit threshold, % at 10 µM. hit rate 0.51% among 310,000. AID 1511;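 active means activation above the mean of controls blocked by dofetilide plus 5 SD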;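 further: thallium influx through hERG after potassium depolarization seen as dye fluorescence rise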
KCNK9 inh – blocks the human KCNK9 two-pore domain potassium channel. HEK293 KCNK9, FluxOR thallium flux fluorescence; stronger effect = lower value. Q9NPC2. B-score at 10 µM. hit rate 1.2% among 310,000;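 active means ratio B-score over 3 SD below the library mean, with starting fluorescence within 5 SD of its mean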;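 further: negative B-score means less thallium flux so channel inhibition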
Kir21 block – inhibitors of mouse Kir2.1 inward-rectifier potassium channel. P35561. HEK293-Kir2.1, FluxOR thallium flux fluorescence; stronger effect = lower value. hit rate 0.85% among 310,000. AID 1672. B-score at 10 µM;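 active means fluorescence ratio B-score at or below minus 3 SD of library scores, with starting-brightness B-score within 2 SD, cut at about -4.2 in these data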;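 further: channel flux triggered by added potassium and thallium sulfate stimulus; B-score of peak minus minimum fluorescence over baseline after thallium stimulus; more negative B-score means stronger Kir2.1 block with less thallium influx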
KCNQ1 pot – potentiators or activators of human KCNQ1 potassium channel; P51787; CHO-K1 KCNQ1, thallium flux FluxOR fluorescence; stronger effect = higher value; B-score at 10 µM; hit rate 0.35% among 310,000;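 active means fluorescence ratio B-score, a plate-corrected score, at least three library SD, with initial intensity B-score within 5 SD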
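Material: CHO-K1 cells stably expressing KCNQ1. Medium: assay buffer for compound exposure, DMSO matched across wells. Reagent: K+/Tl+ depolarizing stimulus. Compound dosing: single-concentration screen. Times: 37 °C overnight plating, 90-min dark dye load, 20-min compound pretreatment. Technique: FluxOR Tl+ flux fluorescence.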
KCNK9 inh conf – human KCNK9 inhibitor confirmation. inhibition, % at 10 µM. AID 492992. shares compounds with KCNK9 inh. hit rate 43% among 4,900. HEK293 KCNK9 cells, FluxOR thallium flux fluorescence;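 active means thallium signal inhibited by more than 5 SD of the compound-free buffer control wells, on both duplicate plates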;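 further: 0% = assay buffer control wells without compound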
Kir21 sel – mouse Kir2.1 off-target activity of KCNK9 modulators; shares compounds with KCNK9 inh; Kir2.1 cells, FluxOR thallium flux fluorescence; inhibition, % at 10 µM; hit rate 4% among 4,900; AID 492993;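 active means thallium signal drop more than 5 SD beyond the mean of the no-compound control wells, seen in both duplicate plates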;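 further: signal is fluorescence rise after thallium addition divided by baseline fluorescence; plate controls were assay buffer only for no effect and full block by chlorpromazine control for full effect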
HEK293 Tl ctr – non-induced cell nonspecific activity of KCNK9 modulators. AID 492997. shares compounds with KCNK9 inh. hit rate 40% among 4,900. inhibition, % at 10 µM. non-induced KCNK9-HEK293, FluxOR thallium flux;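 active means thallium signal drop beyond 5 SD of the untreated control mean, on both duplicate plates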;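 further: plate controls were buffer only IC0 wells for no effect and SID17386958 at its maximal inhibitory level for full effect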
The depositor's hits bear a star; i = inactive; x = no result shown.

SMILES	KCNQ1 inh	KCNK3 inh	hERG protect	KCNK9 inh	Kir21 block	KCNQ1 pot	KCNK9 inh conf	Kir21 sel	HEK293 Tl ctr
N#CC12C(=O)NC(=O)C1(C#N)C21CCCC1 (stereo not given)	x	i	x	x	x	x	x	x	x
Cn1c(C(=O)N2CCCC(C(=O)NCCCSC3CCCCC3)C2)cc2sccc21 (stereo not given)	i	i	-4	i	0.32	i	i	i	i
COc1ccc(Cl)cc1NC(=O)C(C)N(C)Cc1cccc(Cl)c1Cl (stereo not given)	i	i	-8	-13*	-0.87	i	76%*	i	52%*
Cn1cccc1/C=N/N1CCN(Cc2cccc3ccccc23)CC1	i	i	-7	i	-0.28	i	i	i	i
COc1cc(C(=S)N2CCOCC2)cc(OC)c1OC(=O)c1ccc(C)cc1	i	i	-7	i	-1.5	i	x	x	x
CCOc1ccc(CN(C)C(=O)c2ccc(NC(=O)CC3SC(N4CCCC4)=NC3=O)cc2)cc1 (stereo not given)	i	i	-16	i	-0.45	i	x	x	x
Fc1ccccc1N1CCN(Cc2cc(-c3ccccc3)on2)CC1	i	i	-5	i	0.02	i	i	i	i
N#Cc1ccc(C=NN2CCCCCC2)cc1	x	i	x	x	x	x	x	x	x
CCc1ccc(NS(=O)(=O)c2ccc3c(c2)CCN3C(=O)CCC(=O)O)cc1	i	i	-7	i	0.93	i	x	x	x
c1ccc(-c2nc(NCc3cccnc3)c3oc4ccccc4c3n2)cc1	i	i	7.9*	-10*	0.33	i	38%*	i	32%*
CCOCCCNC(=O)Cn1cnc2c(cnn2-c2ccc(C)c(C)c2)c1=O	i	i	-7	i	0.68	i	x	x	x
O=C(Nc1ccc(-c2cn3c(n2)SCC3)cc1)c1ccco1	i	i	-7	i	1.5	i	x	x	x
O=C(O)[C@@H]1CCCN1S(=O)(=O)c1cccc2cccnc12	x	i	x	x	x	x	x	x	x
COc1ccc(C(=O)C(OC(=O)c2ccccc2Cl)c2ccccc2)cc1 (stereo not given)	i	i	-10	-8.1*	0.45	i	60%*	i	24%*
O=C1c2ccccc2C(=O)N1C(CO)C(O)c1ccc([N+](=O)[O-])cc1 (stereo not given)	i	i	-1	i	1.7	i	x	x	x
CCc1ccc(S(=O)(=O)NCCc2csc(-c3cccnc3)n2)s1	i	i	-9	i	-2.4	i	x	x	x
C=CCOc1ccccc1CN1CCC(Cc2ccccc2)CC1	i	i	-5	i	-4.3*	i	i	i	i
COc1cccc(NC(=O)N(CCCN2CCOCC2)C(C)c2cc3cccc(OC)c3o2)c1 (stereo not given)	i	i	-2	-8.3*	-0.04	i	40%*	i	31%*
O=C(NNC(=S)Nc1ccc(Cl)cc1Cl)c1ccc(N2CCOCC2)c([N+](=O)[O-])c1	6*	i	-10	i	0	i	i	i	i
O=S(=O)(/N=S1\CC=CCN1S(=O)(=O)c1ccccc1)c1ccccc1 (stereo not given)	x	i	x	x	x	x	x	x	x
CCOC(=O)C1(CCc2ccccc2)CCN(Cc2cccc3nccnc23)CC1	i	i	-2	i	-0.07	i	i	i	23%*
OCC1(Cc2cccc(Cl)c2)CCCN(Cc2ccc(F)c(F)c2)C1 (stereo not given)	i	i	-13	i	-0.82	i	x	x	x
OC(COC(c1ccc(Cl)cc1)c1ccc(Cl)cc1)CN1CCc2ccccc2C1 (stereo not given)	i	i	-23	-16*	-0.39	i	58%*	i	38%*
COc1cccc(-c2ccc(C#N)c(OC(=O)c3ccc(Cl)cc3)n2)c1	i	i	-2	i	0.11	i	x	x	x
COc1ccc(OC)c2c1cc(C(=O)N[C@@H](Cc1ccccc1)C(=O)O)n2C	i	i	-8	i	0	i	x	x	x
SMILES	KCNQ1 inh	KCNK3 inh	hERG protect	KCNK9 inh	Kir21 block	KCNQ1 pot	KCNK9 inh conf	Kir21 sel	HEK293 Tl ctr
CC(=O)Nc1ccc(OCC(O)Cn2nc(C)c(C)c2C)cc1 (stereo not given)	i	i	-4	i	0.06	i	x	x	x
COC(=O)C(C)(C)c1cccnc1C#N	x	i	x	x	x	x	x	x	x
Cc1ncc([N+](=O)[O-])n1CC(=O)Nc1ccc(OC(F)(F)Cl)cc1	i	i	-9	i	0.89	i	x	x	x
Cc1c(C(=O)O)cccc1-c1ccc(/C=N/Nc2ccc(Br)cc2)o1	i	i	-12	i	0.39	i	i	i	i
CCOC(=O)[C@@H]1[C@H]2COc3ccc(Br)cc3[C@H]2N2C(=O)N(c3ccc(Br)cc3)C(=O)[C@]12C	i	i	-10	-16*	0.29	i	70%*	i	28%*
COc1ccc(Cn2c(=O)[nH]c3cc(C(=O)N4CCN(Cc5ccccc5)CC4)ccc3c2=O)cc1	i	i	-9	i	0.98	i	x	x	x
O=C(OCC(=O)N1CCCC1)c1c(Cl)ccc(Cl)c1Cl	i	i	-8	i	-0.02	i	x	x	x
CCc1ccc(S(=O)(=O)NCCc2csc(-c3ccccc3)n2)s1	i	i	-10	-10*	-4.5*	i	50%*	38%*	39%*
O=[N+]([O-])c1ccc2[nH]c(=S)sc2c1	x	i	x	x	x	x	x	x	x
COC(=O)Cc1ccc(NC(=S)NNC(=O)c2ccccc2Br)cc1	i	i	-1	i	1.2	i	x	x	x
COc1cccc(NC(=O)c2ccccc2)c1	x	i	x	x	x	x	x	x	x
Cc1ccc(-c2cc(-c3ccc(C)cc3O)[nH]n2)cc1	i	i	-4	i	0.76	i	x	x	x
Cc1ccc(S(=O)(=O)n2nc(OC(=O)c3c(F)cccc3Cl)cc2N)cc1	i	i	-3	-20*	0.4	i	61%*	i	36%*

Source: PubChem
